Data published in ChEMBL document CHEMBL1137414, “3'-Substituted 7-halogenoindirubins, a new class of cell death inducing agents” (J Med Chem, 2006).

How the values were obtained:
[1] = Inhibition of starfish CDK1/cyclin B in presence of 15 uM ATP; parameters: species or system Marthasterias glacialis
SH-SY5Y [2] = experiment: Survival of human SH-SY5Y cells at 25 uM by MTS reduction assay; assay type: functional, cell-based; details: for viability at 25 µM: Homo sapiens, SH-SY5Y, read-out: Survival
Summary of the method: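 Viability was read by MTS reduction and expressed as percent of untreated cells, as the average ± SE of three independent measurements, representative of two independent experiments.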

[3] = molecular target: Cyclin-dependent kinase 5/CDK5 activator 1 (Homo sapiens, UniProt Q00535); experiment: (§1) Inhibition of mammalian CDK5/p25; assay type: protein-complex assay
Summary of the method: (§2)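 Recombinant CDK5 and p25, each expressed in E. coli as GST fusions and affinity-purified on glutathione agarose, mixed in equal amounts. Phosphate incorporation onto P81 paper read by scintillation counting, blank subtracted. Activity taken as % of uninhibited. IC50 from dose-response curves.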

SH-SY5Y [4] = experiment: Death of human SH-SY5Y cells in absence of 20 uM Q-VD-OPh by MTS reduction assay; assay type: functional, cell-based; details: Homo sapiens, SH-SY5Y; read-out: IC50
SH-SY5Y [5] = experiment: Death of human SH-SY5Y cells at 25 uM after 48 hrs by LDH release assay; assay type: functional
Summary of the method: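 SH-SY5Y human neuroblastoma cells were grown in DMEM with 2 mM L-glutamine, antibiotics and 10% FCS at 37 °C under 5% CO2. […] Lactate dehydrogenase release was measured 48 h after addition and expressed as percent cell death.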

SH-SY5Y [6] = experiment: Survival of human SH-SY5Y cells after 24 hrs by MTS reduction assay; assay type: functional, cell-based
SH-SY5Y [7] = experiment: Survival of human SH-SY5Y cells after 48 hrs by MTS reduction assay; assay type: functional, cell-based
SH-SY5Y [8] = experiment: Death of human SH-SY5Y cells in presence of 20 uM Q-VD-OPh by MTS reduction assay; assay type: functional, cell-based; details: Homo sapiens, SH-SY5Y
[9] = molecular target: Cyclin-dependent kinase 5/CDK5 activator 1 (Homo sapiens, UniProt Q00535+Q15078); experiment: as §1; assay type: protein-complex assay; summary of the method: as §2
Chain of Cyclin-dependent kinase 5/CDK5 activator 1 (Homo sapiens, UniProt Q00535+Q15078) (Q00535 whole entry): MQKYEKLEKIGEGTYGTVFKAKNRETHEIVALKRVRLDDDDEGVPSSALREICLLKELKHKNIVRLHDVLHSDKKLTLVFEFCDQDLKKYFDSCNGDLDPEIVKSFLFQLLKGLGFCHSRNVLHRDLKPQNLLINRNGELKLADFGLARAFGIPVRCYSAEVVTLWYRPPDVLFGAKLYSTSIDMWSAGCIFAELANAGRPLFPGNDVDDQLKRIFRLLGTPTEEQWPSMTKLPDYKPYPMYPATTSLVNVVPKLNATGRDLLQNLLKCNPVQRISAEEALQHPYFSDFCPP
Chain of Cyclin-dependent kinase 5/CDK5 activator 1 (Homo sapiens, UniProt Q00535+Q15078) (Q15078 whole entry): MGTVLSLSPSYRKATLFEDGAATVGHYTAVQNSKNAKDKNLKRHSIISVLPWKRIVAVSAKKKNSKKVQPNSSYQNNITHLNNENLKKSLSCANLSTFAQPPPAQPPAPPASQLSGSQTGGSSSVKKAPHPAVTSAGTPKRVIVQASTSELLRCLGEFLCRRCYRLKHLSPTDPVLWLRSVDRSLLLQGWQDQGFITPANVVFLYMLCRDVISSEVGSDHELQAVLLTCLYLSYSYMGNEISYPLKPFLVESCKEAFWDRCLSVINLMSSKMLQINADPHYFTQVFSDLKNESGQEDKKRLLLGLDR

Chain of Cyclin-dependent kinase 5/CDK5 activator 1 (Homo sapiens, UniProt Q00535) (Q00535 whole entry, the tested form may be a part): as the sequence (Q00535 whole entry) above
Chain of Cyclin-dependent kinase 5/CDK5 activator 1 (Homo sapiens, UniProt Q00535) (Q15078 whole entry, further chain, the tested form may be a part): as the sequence (Q15078 whole entry) above

SMILES | IC50 [1] [µM] | viability at 25 µM (SH-SY5Y [2]) [%] | IC50 [3] [µM] | other results
Cn1c(O)c(C2=Nc3ccccc3C2=O)c2ccccc21 | 100 | 98 | – | –
O=Nc1c(-c2c(O)[nH]c3c(I)cccc23)[nH]c2ccccc12 | 66 | 64 | 77 | –
Oc1[nH]c2c(Br)cccc2c1C1=Nc2ccccc2/C1=N\OCCBr | > 100 | 87 | 25 | –
Cn1c(O)c(-c2[nH]c3ccccc3c2N=O)c2cccc(I)c21 | > 100 | 74 | > 100 | –
Cn1c(O)c(-c2[nH]c3ccccc3c2N=O)c2cccc(Br)c21 | > 100 | 84 | > 100 | –
O=C1C(c2c(O)[nH]c3c(Cl)cccc23)=Nc2ccccc21 | > 10 | 92 | > 100 | –
CO/N=C1\C(c2c(O)[nH]c3ccccc23)=Nc2ccccc21 | 1.4 | 86 | 0.4 | –
CC(=O)O/N=C1/C(c2c(O)n(C)c3c(I)cccc23)=Nc2ccccc21 | > 10 | 82 | > 100 | –
O=Nc1c(-c2c(O)[nH]c3ccccc23)[nH]c2ccccc12 [INDIRUBIN-3-MONOXIME] | – | 27 | – | IC50 (SH-SY5Y [4]): 13 µM; Activity (SH-SY5Y [5]): 33%; IC50 (SH-SY5Y [6]; Homo sapiens, SH-SY5Y, 24 h): > 25 µM; IC50 (SH-SY5Y [7]; Homo sapiens, SH-SY5Y, 48 h): 12 µM; IC50 (SH-SY5Y [8]): > 25 µM
Cn1c(O)c(C2=Nc3ccccc3C2=O)c2cccc(F)c21 | > 10 | 101 | > 100 | –
Cn1c(O)c(C2=Nc3ccccc3/C2=N\OCCn2ccnc2)c2cccc(Br)c21 | > 10 | 85 | > 10 | –
CO/N=C1/C(c2c(O)[nH]c3c(I)cccc23)=Nc2ccccc21 | > 10 | 84 | > 100 | –
CCN(CC)CCO/N=C1/C(c2c(O)[nH]c3c(Br)cccc23)=Nc2ccccc21.Cl (stereo in doubt; 13ls) | – | – | – | IC50 [9]: > 10 µM; Survival (SH-SY5Y [2]): 72%
CCN(CC)C(=O)O/N=C1/C(c2c(O)n(C)c3c(Br)cccc23)=Nc2ccccc21 | > 10 | 105 | > 10 | –
CO/N=C1/C(c2c(O)[nH]c3c(Cl)cccc23)=Nc2ccccc21 | > 10 | 97 | > 100 | –
O=C1C(c2c(O)[nH]c3c(I)cccc23)=Nc2ccccc21 | > 10 | 96 | > 100 | –
O=C1C(c2c(O)[nH]c3c(Br)cccc23)=Nc2ccccc21 | > 100 | 92 | > 100 | –
Cn1c(O)c(C2=Nc3ccccc3/C2=N\OCCBr)c2cccc(Br)c21 | > 10 | 99 | > 10 | –
O=C1C(c2c(O)[nH]c3c(F)cccc23)=Nc2ccccc21 | 10 | 70 | ≥ 10 | –
CC(=O)O/N=C1/C(c2c(O)n(C)c3c(F)cccc23)=Nc2ccccc21 | > 10 | 105 | > 100 | –
Oc1[nH]c2c(Br)cccc2c1C1=Nc2ccccc2/C1=N\OCCN1CCOCC1 | – | – | – | IC50 [9]: > 10 µM; Survival (SH-SY5Y [2]): 98%
Cl.Oc1[nH]c2c(Br)cccc2c1C1=Nc2ccccc2/C1=N\OCCN1CCOCC1 | > 100 | – | > 10 | Survival (SH-SY5Y [2]): 76%
CO/N=C1/C(c2c(O)[nH]c3c(Br)cccc23)=Nc2ccccc21 | > 100 | 97 | > 100 | –
CCN(CC)CCO/N=C1/C(c2c(O)[nH]c3c(Br)cccc23)=Nc2ccccc21 | – | – | – | IC50 [9]: > 10 µM; Survival (SH-SY5Y [2]): 49%
CC(=O)O/N=C1/C(c2c(O)n(C)c3c(Cl)cccc23)=Nc2ccccc21 | > 10 | 96 | > 100 | –
O=C1Nc2ccccc2/C1=C1/Nc2ccccc2C1=O [INDIRUBIN] | – | 104 | – | –
Cn1c(O)c(-c2[nH]c3ccccc3c2N=O)c2ccccc21 | 73 | 100 | – | –

SMILES | IC50 [1] [µM] | viability at 25 µM (SH-SY5Y [2]) [%] | IC50 [3] [µM] | other results
O=C1Nc2ccc(Br)cc2/C1=C1/Nc2ccccc2/C1=N\O [INDIRUBIN 2] | 0.045 | 13 | 0.028 | IC50 (SH-SY5Y [4]): 13 µM; Activity (SH-SY5Y [5]): 59%; IC50 (SH-SY5Y [6]; Homo sapiens, SH-SY5Y, 24 h): 18 µM; IC50 (SH-SY5Y [7]; Homo sapiens, SH-SY5Y, 48 h): 12 µM; IC50 (SH-SY5Y [8]): 23 µM
CO/N=C1/C(c2c(O)n(C)c3c(I)cccc23)=Nc2ccccc21 | > 10 | 99 | > 100 | –
CN(C)CCO/N=C1/C(c2c(O)n(C)c3c(Br)cccc23)=Nc2ccccc21 | – | – | – | IC50 [9]: > 10 µM; IC50 (SH-SY5Y [4]): 6.4 µM; Activity (SH-SY5Y [5]): 33%; IC50 (SH-SY5Y [6]; sh-sy5y): > 25 µM; IC50 (SH-SY5Y [7]; sh-sy5y): 5.5 µM; Survival (SH-SY5Y [2]): 49%; IC50 (SH-SY5Y [8]): > 25 µM
CO/N=C1/C(c2c(O)n(C)c3c(Cl)cccc23)=Nc2ccccc21 | > 10 | 99 | > 100 | –
Cn1c(O)c(C2=Nc3ccccc3C2=O)c2cccc(Cl)c21 | > 10 | 94 | > 100 | –
CCN(CC)CCO/N=C1/C(c2c(O)n(C)c3c(Br)cccc23)=Nc2ccccc21.Cl | > 10 | – | > 10 | IC50 (SH-SY5Y [4]): 18 µM; Activity (SH-SY5Y [5]): 58%; Survival (SH-SY5Y [2]): 15%; IC50 (SH-SY5Y [8]): > 25 µM
Cn1c(O)c(-c2[nH]c3ccccc3c2N=O)c2cccc(F)c21 | > 100 | 99 | > 100 | –
Cn1c(O)c(C2=Nc3ccccc3C2=O)c2cccc(I)c21 | > 10 | – | > 100 | Survival (SH-SY5Y [2]; sh-sy5y): 93%
CC(=O)O/N=C1/C(c2c(O)[nH]c3c(Cl)cccc23)=Nc2ccccc21 | > 10 | 89 | > 100 | –
CC(=O)O/N=C1/C(c2c(O)[nH]c3c(F)cccc23)=Nc2ccccc21 | 15 | 39 | > 100 | –
Cl.Cn1c(O)c(C2=Nc3ccccc3/C2=N\OCCN2CCOCC2)c2cccc(Br)c21 | > 10 | 90 | > 10 | –
CC(=O)O/N=C1/C(c2c(O)[nH]c3c(Br)cccc23)=Nc2ccccc21 | > 100 | 61 | > 100 | –
Oc1[nH]c2c(Br)cccc2c1C1=Nc2ccccc2/C1=N\OCCN1CCCC1 | – | – | – | IC50 [9]: > 10 µM; IC50 (SH-SY5Y [4]): 2 µM; Activity (SH-SY5Y [5]): 14%; IC50 (SH-SY5Y [6]; sh-sy5y): 3.6 µM; IC50 (SH-SY5Y [7]; sh-sy5y): 2.3 µM; Survival (SH-SY5Y [2]): 13%; IC50 (SH-SY5Y [8]): > 25 µM
CO/N=C1/C(c2c(O)n(C)c3c(F)cccc23)=Nc2ccccc21 | > 10 | 107 | > 100 | –
O=Nc1c(-c2c(O)[nH]c3c(F)cccc23)[nH]c2ccccc12 | 1.5 | 46 | 0.51 | –
CC(=O)O/N=C1/C(c2c(O)n(C)c3c(Br)cccc23)=Nc2ccccc21 | 70 | 95 | > 100 | –
Cn1c(O)c(-c2[nH]c3ccccc3c2N=O)c2cccc(Cl)c21 | > 100 | 94 | > 100 | –
Cn1c(O)c(C2=Nc3ccccc3C2=O)c2cccc(Br)c21 | 100 | 98 | > 100 | –
CCN(CC)C(=O)O/N=C1/C(c2c(O)[nH]c3c(Br)cccc23)=Nc2ccccc21 | > 100 | 106 | > 100 | –
Cn1c(O)c(C2=Nc3ccccc3/C2=N\OCCN2CCOCC2)c2cccc(Br)c21 | – | – | – | IC50 [9]: > 10 µM; Survival (SH-SY5Y [2]): 98%
CO/N=C1/C(c2c(O)n(C)c3c(Br)cccc23)=Nc2ccccc21 | > 100 | 100 | > 100 | –
O=C1Nc2cc(Br)ccc2/C1=C1/Nc2ccccc2/C1=N\O [6BIO] | – | 5 | – | Activity (SH-SY5Y [5]): 80%
CC(=O)O/N=C1/C(c2c(O)[nH]c3c(I)cccc23)=Nc2ccccc21 | > 10 | 67 | > 100 | –
CCN(CC)CCO/N=C1/C(c2c(O)n(C)c3c(Br)cccc23)=Nc2ccccc21 | – | – | – | IC50 [9]: > 10 µM; Survival (SH-SY5Y [2]): 83%
Oc1[nH]c2c(Br)cccc2c1C1=Nc2ccccc2/C1=N\OCCn1ccnc1 | – | – | – | IC50 [9]: > 10 µM; Survival (SH-SY5Y [2]): 59%
CC(=O)O/N=C1\C(c2c(O)[nH]c3ccccc23)=Nc2ccccc21 | – | 36 | 0.7 | –
CO/N=C1/C(c2c(O)[nH]c3c(F)cccc23)=Nc2ccccc21 | > 10 | 105 | > 100 | –
